ChEMBL document CHEMBL1147648, “Substituted coumarins as potent 5-lipoxygenase inhibitors” (Bioorg Med Chem Lett, 2006)

How the values were obtained:
Rattus norvegicus = assay: Oral absorption in rat at 20 mg/kg, po; format: ADME, organism-based; design: dose 20 mg/kg, route oral; conditions: in vivo
Method in brief: (§1)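 Rats dosed orally at 20 mg/kg in 0.5% methocel, given as the water-soluble sodium salt of the hydroxy-acid precursor that cyclizes to the coumarin.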

[1] = Oral bioavailability in squirrel monkey at 10 mg/kg, po; format: ADME, organism-based, Saimiri sciureus; conditions: in vivo
[2] = Cmax in rat at 20 mg/kg, po; format: ADME, organism-based; design: dose 20 mg/kg, route oral; conditions: in vivo; method in brief: as §1
[3] = Oral bioavailability in rat at 20 mg/kg, po; format: ADME, organism-based; conditions: in vivo; method in brief: as §1
[4] = biological target: T1, Polyunsaturated fatty acid 5-lipoxygenase (Rattus norvegicus) (UniProt P12527); assay: Activity against carrageenan-induced inflammation in orally dosed rat pleural cavity assessed as inhibition of LTB4 biosynthesis after 2 hrs; format: functional, organism-based
T1 sequence (whole entry): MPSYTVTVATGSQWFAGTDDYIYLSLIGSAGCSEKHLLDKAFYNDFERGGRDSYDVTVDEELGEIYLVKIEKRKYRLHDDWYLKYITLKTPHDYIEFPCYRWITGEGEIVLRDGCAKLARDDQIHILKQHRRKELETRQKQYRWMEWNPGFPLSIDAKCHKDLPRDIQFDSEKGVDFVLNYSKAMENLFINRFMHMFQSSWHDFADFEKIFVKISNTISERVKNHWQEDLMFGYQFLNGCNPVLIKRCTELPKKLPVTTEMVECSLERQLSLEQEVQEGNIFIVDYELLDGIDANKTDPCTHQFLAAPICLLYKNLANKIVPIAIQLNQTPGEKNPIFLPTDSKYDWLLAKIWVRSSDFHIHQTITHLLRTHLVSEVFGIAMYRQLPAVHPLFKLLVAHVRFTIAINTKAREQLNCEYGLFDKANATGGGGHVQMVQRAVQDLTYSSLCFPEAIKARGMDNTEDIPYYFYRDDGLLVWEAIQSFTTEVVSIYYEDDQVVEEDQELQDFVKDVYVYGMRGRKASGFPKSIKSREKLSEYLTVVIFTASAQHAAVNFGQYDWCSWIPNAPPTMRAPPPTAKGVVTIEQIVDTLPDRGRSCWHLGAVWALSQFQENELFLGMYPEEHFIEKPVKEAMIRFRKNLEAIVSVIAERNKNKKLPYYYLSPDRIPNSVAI

[5] = Cmax in squirrel monkey at 10 mg/kg, po after 2 hrs; format: ADME, organism-based, Saimiri sciureus; design: dose 10 mg/kg, route oral; conditions: in vivo
[6] = biological target: T2, Polyunsaturated fatty acid 5-lipoxygenase (Homo sapiens, UniProt P09917); assay: Inhibition of human 5-LO
T2 sequence (P09917 whole entry): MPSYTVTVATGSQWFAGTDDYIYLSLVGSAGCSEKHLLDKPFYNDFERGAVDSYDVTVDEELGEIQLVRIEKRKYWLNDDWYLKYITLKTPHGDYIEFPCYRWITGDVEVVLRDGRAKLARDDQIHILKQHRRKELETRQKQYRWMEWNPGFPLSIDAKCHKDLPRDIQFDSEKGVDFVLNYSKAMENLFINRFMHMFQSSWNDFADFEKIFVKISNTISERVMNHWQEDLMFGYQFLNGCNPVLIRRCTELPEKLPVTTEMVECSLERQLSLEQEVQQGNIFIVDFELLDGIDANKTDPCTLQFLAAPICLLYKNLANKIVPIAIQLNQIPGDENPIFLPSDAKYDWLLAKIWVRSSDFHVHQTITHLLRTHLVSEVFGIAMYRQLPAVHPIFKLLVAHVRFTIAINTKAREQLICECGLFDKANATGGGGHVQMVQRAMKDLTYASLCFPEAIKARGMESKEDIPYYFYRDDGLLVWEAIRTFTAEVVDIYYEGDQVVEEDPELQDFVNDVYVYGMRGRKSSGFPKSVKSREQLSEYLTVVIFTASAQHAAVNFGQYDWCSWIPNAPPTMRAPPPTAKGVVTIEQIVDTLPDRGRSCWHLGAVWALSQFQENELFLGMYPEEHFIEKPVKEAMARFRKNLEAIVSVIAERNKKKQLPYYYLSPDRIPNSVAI

[7] = biological target: T2, Polyunsaturated fatty acid 5-lipoxygenase; assay: Inhibition of LTB4 production in calcium ionophore A-23187-stimulated human polymorphonuclear leukocyte; format: functional
[8] = biological target: T2, Polyunsaturated fatty acid 5-lipoxygenase; assay: Inhibition of LTB4 production in calcium ionophore A-23187-stimulated human whole blood; format: functional, tissue-based

Row | IC50 [6] [nM] | IC50 [7] [nM] | IC50 [8] [nM] | SMILES | further results
1 | 9 | 0.8 | 52 | O=c1cc(-c2ccoc2)c2ccc(Sc3cc(F)cc(C(O)(C(F)(F)F)C(F)(F)F)c3)cc2o1 | 
2 | 26 | 0.5 | 88 | O=c1cc(-c2ccccc2)c2ccc(Sc3cc(F)cc(C(O)(C(F)(F)F)C(F)(F)F)c3)cc2o1 | 

Further lines, the molecule ahead of its results:

Row | SMILES | IC50 [6] [nM] | IC50 [7] [nM] | IC50 [8] [nM] | further results
3 | O=c1cc(-c2ccc(F)cc2)c2ccc(Sc3cc(F)cc(C(O)(C(F)(F)F)C(F)(F)F)c3)cc2o1 |  |  |  | Fa (Rattus norvegicus): Not Active
4 | O=C([O-])/C=C(/c1ccc(F)cc1)c1ccc(Sc2cc(F)cc(C(O)(C(F)(F)F)C(F)(F)F)c2)cc1[O-].[Na+].[Na+] |  |  |  | bioavailability [1]: 30%; Cmax [2]: 16 µM; bioavailability [3]: 100%; ED50 [4]: 1.6 mg/kg; Cmax [5]: 1.2 µM
5 | O=c1cc(-c2ccc(F)cc2)c2ccc(COc3cc(F)cc(C(O)(C(F)(F)F)C(F)(F)F)c3)cc2o1 | 55 | 1.9 | 150 | 
6 | O=c1cc(-c2ccoc2)c2ccc(COc3cc(F)cc([C@]4(O)C[C@H]5CO[C@@H](C4)O5)c3)cc2o1 | 200 | 3 | 48 | 
